Test results reported in ChEMBL document CHEMBL1681760, “Further SAR study on 11-O-substituted aporphine analogues: identification of highly potent dopamine D3 receptor ligands” (Bioorg Med Chem, 2011).

What was measured:
D(3) dopamine receptor = D(3) dopamine receptor (Homo sapiens, UniProt P35462); assay: Displacement of [3H]spiperone from dopamine D3 receptor expressed in human HEK293 cells by liquid scintillation counter; type: cell-based
Summary of the method: (§1)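 Stably transfected HEK293 membranes, 15 µg per tube, in duplicate. Competed against [3H]spiperone with increasing compound concentrations from 1 nM. Buffer 50 mM Tris, 4 mM MgCl2, pH 7.4; 30 °C for 50 min. Unlabelled spiperone defined nonspecific binding. Stopped by rapid GF/B filtration and washing with cold 50 mM Tris/5 mM EDTA.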

D(2) dopamine receptor [1] = biological target: T1, D(2) dopamine receptor (Homo sapiens, UniProt P14416); assay: Displacement of [3H]spiperone from dopamine D2 receptor expressed in human HEK293 cells by liquid scintillation counter; type: cell-based; summary of the method: as §1
D(1A) dopamine receptor [2] = biological target: T2, D(1A) dopamine receptor (Homo sapiens, UniProt P21728); assay: Displacement of [3H]SCH23390 from dopamine D1 receptor expressed in human HEK293 cells by liquid scintillation counter; type: cell-based
Summary of the method: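 Membranes from stably transfected HEK293 cells, 15 µg per tube, in duplicate. Incubated with [3H]SCH23390 and increasing compound concentrations from 1 nM. Buffer 50 mM Tris, 4 mM MgCl2, pH 7.4; 50 min at 30 °C. Nonspecific binding with unlabelled SCH23390. Reaction started by adding membranes and stopped by GF/B filtration.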

D(2) dopamine receptor [3] = biological target: T1, D(2) dopamine receptor; assay: Displacement of [3H]spiperone from dopamine D2 receptor expressed in human HEK293 cells at 10 uM by liquid scintillation counter; type: cell-based
D(1A) dopamine receptor [4] = biological target: T2, D(1A) dopamine receptor; assay: Displacement of [3H]SCH23390 from dopamine D1 receptor expressed in human HEK293 cells at 10 uM by liquid scintillation counter; type: cell-based
[5] = biological target: 5-hydroxytryptamine receptor 2A (Homo sapiens, UniProt P28223); assay: Displacement of [3H]Ketanserin from 5-HT2A receptor expressed in CHO cells by liquid scintillation counter; type: cell-based
Summary of the method: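 Duplicate incubations of CHO membranes (15 µg per tube) with [3H]Ketanserin and a rising compound series starting at 1 nM. Run in 50 mM Tris, 4 mM MgCl2, pH 7.4, at 30 °C for 50 min. Unlabelled ketanserin gave nonspecific binding. Bound counts retained on GF/B filters after cold-buffer washing.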

[6] = biological target: T3, 5-hydroxytryptamine receptor 1A (Homo sapiens, UniProt P08908); assay: Displacement of [3H]8-OH-DPAT from 5-HT1A receptor expressed in CHO cells by liquid scintillation counter; type: cell-based
T3 sequence (P08908 whole entry): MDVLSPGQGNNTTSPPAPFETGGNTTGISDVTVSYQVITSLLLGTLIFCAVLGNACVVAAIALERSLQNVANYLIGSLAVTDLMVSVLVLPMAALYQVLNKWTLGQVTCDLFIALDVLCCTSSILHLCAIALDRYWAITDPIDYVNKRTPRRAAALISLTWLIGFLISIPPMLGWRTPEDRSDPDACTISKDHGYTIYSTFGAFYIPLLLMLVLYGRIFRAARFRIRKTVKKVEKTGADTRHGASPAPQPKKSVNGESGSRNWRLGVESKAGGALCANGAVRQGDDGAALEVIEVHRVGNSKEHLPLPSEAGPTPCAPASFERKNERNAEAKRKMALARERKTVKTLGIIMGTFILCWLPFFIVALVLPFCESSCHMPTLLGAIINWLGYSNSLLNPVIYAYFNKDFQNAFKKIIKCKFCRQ
Summary of the method: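 CHO cell membrane homogenates, 15 µg per tube, in duplicate tubes. Test compound at increasing concentrations from 1 nM with 0.7 nM [3H]8-OH-DPAT. Buffer 50 mM Tris, 4 mM MgCl2, pH 7.4. Incubated 50 min at 30 °C. Nonspecific binding defined with WAY100635. Stopped by GF/B filtration and cold Tris/EDTA wash.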

[7] = Selectivity ratio of Ki for 5-HT1A receptor to Ki for dopamine D3 receptor
[8] = Selectivity ratio of Ki for 5-HT2A receptor to Ki for 5-HT1A receptor

5-hydroxytryptamine receptor 2A, sequence (P28223 whole entry): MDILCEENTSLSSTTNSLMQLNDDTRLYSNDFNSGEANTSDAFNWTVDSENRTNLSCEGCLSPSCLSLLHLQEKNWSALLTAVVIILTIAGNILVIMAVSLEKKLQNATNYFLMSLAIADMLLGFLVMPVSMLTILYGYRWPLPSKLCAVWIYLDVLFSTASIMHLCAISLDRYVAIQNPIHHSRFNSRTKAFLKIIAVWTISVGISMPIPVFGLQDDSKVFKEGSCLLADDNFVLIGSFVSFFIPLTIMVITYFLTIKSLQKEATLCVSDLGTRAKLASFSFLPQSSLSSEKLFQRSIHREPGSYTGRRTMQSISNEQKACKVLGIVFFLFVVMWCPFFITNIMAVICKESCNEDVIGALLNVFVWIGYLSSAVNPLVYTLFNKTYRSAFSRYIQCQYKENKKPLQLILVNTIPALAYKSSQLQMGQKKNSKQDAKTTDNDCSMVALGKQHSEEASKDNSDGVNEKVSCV
T1 sequence (P14416 whole entry): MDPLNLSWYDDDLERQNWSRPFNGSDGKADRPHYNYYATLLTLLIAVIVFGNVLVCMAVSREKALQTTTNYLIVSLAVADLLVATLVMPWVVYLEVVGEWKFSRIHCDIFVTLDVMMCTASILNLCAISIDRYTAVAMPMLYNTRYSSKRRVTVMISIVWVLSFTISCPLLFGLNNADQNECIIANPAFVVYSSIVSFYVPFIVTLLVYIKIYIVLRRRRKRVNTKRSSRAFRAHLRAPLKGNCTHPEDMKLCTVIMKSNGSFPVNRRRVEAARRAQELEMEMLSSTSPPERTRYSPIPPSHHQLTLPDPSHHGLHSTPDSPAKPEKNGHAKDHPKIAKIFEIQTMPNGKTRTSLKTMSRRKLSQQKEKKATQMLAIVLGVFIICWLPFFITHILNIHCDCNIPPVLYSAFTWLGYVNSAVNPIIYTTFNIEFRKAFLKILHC
D(3) dopamine receptor, sequence (P35462 whole entry): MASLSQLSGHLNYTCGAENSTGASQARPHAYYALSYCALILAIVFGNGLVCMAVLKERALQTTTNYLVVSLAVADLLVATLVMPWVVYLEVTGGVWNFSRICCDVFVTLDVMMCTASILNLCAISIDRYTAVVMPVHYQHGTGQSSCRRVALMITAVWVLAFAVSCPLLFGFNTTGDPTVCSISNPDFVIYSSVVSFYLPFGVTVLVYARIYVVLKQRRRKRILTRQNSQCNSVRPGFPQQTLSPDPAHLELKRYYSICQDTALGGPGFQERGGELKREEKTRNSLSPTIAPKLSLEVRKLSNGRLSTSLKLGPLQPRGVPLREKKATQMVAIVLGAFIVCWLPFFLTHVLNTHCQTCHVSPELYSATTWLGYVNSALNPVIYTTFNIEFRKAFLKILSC
T2 sequence (P21728 whole entry): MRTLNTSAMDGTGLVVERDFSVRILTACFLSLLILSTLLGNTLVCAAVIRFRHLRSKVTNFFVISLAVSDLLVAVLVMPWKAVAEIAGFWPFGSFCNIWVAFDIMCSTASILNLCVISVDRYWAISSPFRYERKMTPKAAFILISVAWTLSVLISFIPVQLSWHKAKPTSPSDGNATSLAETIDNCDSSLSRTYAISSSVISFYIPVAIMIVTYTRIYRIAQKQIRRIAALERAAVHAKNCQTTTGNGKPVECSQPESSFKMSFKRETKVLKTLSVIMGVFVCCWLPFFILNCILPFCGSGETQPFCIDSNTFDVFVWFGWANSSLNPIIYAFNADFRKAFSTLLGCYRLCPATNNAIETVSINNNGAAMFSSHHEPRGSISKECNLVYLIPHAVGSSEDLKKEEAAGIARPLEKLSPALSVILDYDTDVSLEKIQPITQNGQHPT

Structure (SMILES): CCCN1CCc2cccc3c2C1Cc1cccc(OCCCn2cc(CCCCN4CCN(c5ccccc5OC)CC4)nn2)c1-3 (racemic)
- Ki (D(3) dopamine receptor): 8.14 nM
- Ki (D(2) dopamine receptor [1]): 206 nM
- Ki (D(1A) dopamine receptor [2]): 1900 nM

Structure (SMILES): CCCN1CCc2cccc3c2[C@H]1Cc1cccc(OCCCCN2CCN(c4ccccc4OC)CC2)c1-3
- Ki (D(3) dopamine receptor): 23.4 nM
- Ki (D(2) dopamine receptor [1]): 141 nM
- Ki (D(1A) dopamine receptor [2]): 1310 nM

Structure (SMILES): CCCN1CCc2cccc3c2C1Cc1cccc(OCCCNCCCO)c1-3 (racemic)
- Ki (D(3) dopamine receptor): 4510 nM
- inhibition (D(2) dopamine receptor [3]): 9%
- inhibition (D(1A) dopamine receptor [4]): 44%

Structure (SMILES): CCCN1CCc2cccc3c2[C@@H]1Cc1cccc(OCCCCN2CCN(c4ccccc4OC)CC2)c1-3
- Ki (D(3) dopamine receptor): 189 nM
- Ki (D(2) dopamine receptor [1]): 174 nM
- Ki (D(1A) dopamine receptor [2]): 1170 nM

Structure (SMILES): CCCN1CCc2cccc3c2[C@H]1Cc1cccc(OCCCn2cc(CCN4CCN(c5ccccc5OC)CC4)nn2)c1-3
- Ki (D(3) dopamine receptor): 7.7 nM
- Ki (D(2) dopamine receptor [1]): 770 nM
- inhibition (D(1A) dopamine receptor [4]): 54%

Structure (SMILES): CCCN1CCc2cccc3c2C1Cc1cccc(OCc2cn(CCN4CCN(c5ccccc5OC)CC4)nn2)c1-3 (racemic)
- Ki (D(3) dopamine receptor): 44 nM
- inhibition (D(2) dopamine receptor [3]): 19%
- inhibition (D(1A) dopamine receptor [4]): 35%

Structure (SMILES): CCCN1CCc2cccc3c2[C@@H]1Cc1cccc(OCCCn2cc(CCN4CCN(c5ccccc5OC)CC4)nn2)c1-3
- Ki (D(3) dopamine receptor): 1.82 nM
- Ki (D(2) dopamine receptor [1]): 600 nM
- inhibition (D(1A) dopamine receptor [4]): 68%

Structure (SMILES): CCCN1CCc2cccc3c2C1Cc1cccc(OCCCn2cc(CN4CCN(c5ccccc5OC)CC4)nn2)c1-3 (racemic)
- Ki (D(3) dopamine receptor): 281 nM
- inhibition (D(2) dopamine receptor [3]): 51%
- inhibition (D(1A) dopamine receptor [4]): 42%

Structure (SMILES): CCCN1CCc2cccc3c2C1Cc1cccc(OCCCN(CCCN2CCN(c4ccccc4OC)CC2)S(C)(=O)=O)c1-3 (racemic)
- Ki (D(3) dopamine receptor): 102 nM
- Ki (D(2) dopamine receptor [1]): 399 nM
- Ki (D(1A) dopamine receptor [2]): 910 nM

Structure (SMILES): CCCN1CCc2cccc3c2C1Cc1cccc(OCCCCN2CCN(c4ccccc4OC)CC2)c1-3 (racemic)
- Ki [5]: 100000 nM
- Ki [6]: 58 nM
- Ki (D(3) dopamine receptor): 19.9 nM
- Ki (D(2) dopamine receptor [1]): 88 nM
- Ki (D(1A) dopamine receptor [2]): 735 nM

Structure (SMILES): CCCN1CCc2cccc3c2C1Cc1cccc(OCc2cn(CCCCN4CCN(c5ccccc5OC)CC4)nn2)c1-3 (racemic)
- Ratio [7]: 3.6
- Ki [5]: 174 nM
- Ki [6]: 9.68 nM
- Ki (D(3) dopamine receptor): 2.67 nM
- Ki (D(2) dopamine receptor [1]): 661 nM
- Ki (D(1A) dopamine receptor [2]): 2700 nM
- Ratio [8]: 18

Structure (SMILES): CCCN1CCc2cccc3c2C1Cc1cccc(OCc2cn(CCCN4CCN(c5ccccc5OC)CC4)nn2)c1-3 (racemic)
- Ki (D(3) dopamine receptor): 21 nM
- Ki (D(2) dopamine receptor [1]): 1200 nM
- inhibition (D(1A) dopamine receptor [4]): 67%

Structure (SMILES): CCCN1CCc2cccc3c2[C@@H]1Cc1cccc(OCc2cn(CCCCN4CCN(c5ccccc5OC)CC4)nn2)c1-3
- Ki (D(3) dopamine receptor): 8 nM
- Ki (D(2) dopamine receptor [1]): 293 nM
- inhibition (D(1A) dopamine receptor [4]): 66%

Structure (SMILES): CCCN1CCc2cccc3c2C1Cc1cccc(OCc2cn(CCCN4CCN(c5ccccc5)CC4)nn2)c1-3 (racemic)
- Ki (D(3) dopamine receptor): 191 nM
- inhibition (D(2) dopamine receptor [3]): 6%
- inhibition (D(1A) dopamine receptor [4]): 63%

Structure (SMILES): CCCN1CCc2cccc3c2C1Cc1cccc(OCc2cn(CCCN4CCN(c5ncccn5)CC4)nn2)c1-3 (racemic)
- Ki (D(3) dopamine receptor): 539 nM
- inhibition (D(2) dopamine receptor [3]): 13%
- inhibition (D(1A) dopamine receptor [4]): 32%

Structure (SMILES): CCCN1CCc2cccc3c2C1Cc1cccc(OCc2cn(CCCN4CCN(c5cccc(Cl)c5Cl)CC4)nn2)c1-3 (racemic)
- Ki (D(3) dopamine receptor): 35 nM
- Ki (D(1A) dopamine receptor [2]): 2010 nM
- inhibition (D(2) dopamine receptor [3]): 40.5%

Structure (SMILES): C#CCOc1cccc2c1-c1cccc3c1C(C2)N(CCC)CC3 (racemic)
- Ki (D(3) dopamine receptor): 2400 nM
- inhibition (D(2) dopamine receptor [3]): 28%

Structure (SMILES): CCCN1CCc2cccc3c2C1Cc1cccc(OCCCn2cc(CCCN4CCN(c5ccccc5OC)CC4)nn2)c1-3 (racemic)
- Ki (D(3) dopamine receptor): 8.16 nM
- inhibition (D(2) dopamine receptor [3]): 18%
- inhibition (D(1A) dopamine receptor [4]): 14%

Structure (SMILES): CCCN1CCc2cccc3c2[C@H]1Cc1cccc(OCc2cn(CCCCN4CCN(c5ccccc5OC)CC4)nn2)c1-3
- Ki (D(3) dopamine receptor): 9.18 nM
- Ki (D(2) dopamine receptor [1]): 616 nM
- Ki (D(1A) dopamine receptor [2]): 1600 nM

Structure (SMILES): CCCN1CCc2cccc3c2C1Cc1cccc(OCCCn2cc(CCN4CCN(c5ccccc5OC)CC4)nn2)c1-3 (racemic)
- Ratio [7]: 6.6
- Ki [5]: 245 nM
- Ki [6]: 7.59 nM
- Ki (D(3) dopamine receptor): 1.14 nM
- Ki (D(2) dopamine receptor [1]): 7380 nM
- inhibition (D(1A) dopamine receptor [4]): 64%
- Ratio [8]: 32
